# Bioassay records as filed in PubChem BioAssay.
# ADAM10 inh: inhibitors of human ADAM10; O14672; recombinant ADAM10, EDANS/DABCYL FRET peptide cleavage, 3 h; inhibition, % at 7 µM; hit rate 0.62% among 370,000; AID 720582;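 active = inhibition above a per-campaign cutoff equal to the mean of compounds falling between control-based bounds plus 3 SD, cut at about 20% in these data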
# Target sequence (O14672 214-748 limits assumed): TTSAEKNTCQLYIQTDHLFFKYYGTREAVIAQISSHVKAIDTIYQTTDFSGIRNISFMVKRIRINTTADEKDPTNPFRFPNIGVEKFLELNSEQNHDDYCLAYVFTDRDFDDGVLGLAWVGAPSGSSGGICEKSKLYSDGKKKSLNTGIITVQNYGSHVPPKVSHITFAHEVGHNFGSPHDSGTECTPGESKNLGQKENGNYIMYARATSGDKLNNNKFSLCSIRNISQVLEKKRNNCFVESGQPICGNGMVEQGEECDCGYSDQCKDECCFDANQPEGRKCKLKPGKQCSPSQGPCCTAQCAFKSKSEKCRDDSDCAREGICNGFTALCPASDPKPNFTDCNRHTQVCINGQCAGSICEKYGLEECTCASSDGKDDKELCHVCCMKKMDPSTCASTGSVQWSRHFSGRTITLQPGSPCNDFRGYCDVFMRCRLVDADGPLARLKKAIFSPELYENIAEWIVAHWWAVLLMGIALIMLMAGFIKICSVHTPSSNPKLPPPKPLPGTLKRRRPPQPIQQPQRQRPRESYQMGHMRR
# aDG glyco act: alpha-DG glycosylation activation | hit rate 0.22% among 360,000 | Pro5-aDG cells, alpha-DG glycosylation AlphaScreen (IIH6); 0% Pro5, 100% B10-LARGE cell signal | activation, % at 10 µM;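 active = activation of at least 8% versus controls, or a plate z-score of at least 8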;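 note: Pro5 are CHO cells carrying HIG-tagged alpha-DG that lacks glycosylation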
# V-ATPase pH: regulators of yeast V-ATPase proton transport; S. cerevisiae, pHLuorin cytosolic pH fluorescence; response, % at 10 µM; hit rate 0.37% among 350,000; in the data active = response mostly above about 7.3%, no sharp cut-off; inactive = mostly below about 5.4%; note: actives read high
# Hep lipid drop: modulators of hepatic lipid droplet formation; inhibition, % at 6.5 µM; hit rate 0.4% among 240,000; AID 1656; AML12 mouse hepatocytes, oleate lipid droplets, BODIPY imaging;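 active = lipid droplet intensity inhibited by at least 50%, with more than 500 cells counted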
#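 Material: mouse AML12 hepatocyte cell line, fixed after treatment; Timing: compound with oleate, overnight; Technique: high-content imaging of BODIPY-stained droplets and DAPI nuclei; Probe or stimulus: oleate, 100 µM final; Dosing: compound at 6.5 µM only.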
# ADAM17 inh: inhibitors of human ADAM17. P78536. recombinant ADAM17, EDANS/DABCYL FRET peptide cleavage. inhibition, % at 6.95 µM. hit rate 0.83% among 370,000. AID 720648;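 active = inhibition above the mean of compounds lying between control limits plus 3 SD, set per campaign, cut at about 8.5% in these data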
# MPTP inh: permeability transition pore inhibition | isolated mouse mitochondria, Ca2+ swelling absorbance, 30 min | inhibition, % at 10 µM | hit rate 1.4% among 360,000;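 active = inhibition of 50% or more, scaled per plate between neutral and stimulator controls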
# ADAM10 counter: ADAM10 inhibition, counter-screen for ADAM17 exosite hits; shares compounds with ADAM17 inh; recombinant ADAM10, EDANS/DABCYL FRET peptide cleavage, 3 h; inhibition, % at 6.95 µM; hit rate 47% among 2,900; AID 743256;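 active = mean inhibition over the triplicate runs exceeds the activity threshold set in the earlier primary screen, cut at about 20% in these data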
# ADAM17 confirm: human ADAM17 inhibition, confirmation. shares compounds with ADAM17 inh. recombinant ADAM17, EDANS/DABCYL QFRET peptide cleavage. inhibition, % at 6.95 µM. hit rate 65% among 2,900. AID 743257;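 active = mean inhibition across replicates above the hit cutoff set in the primary screen, cut at about 8.5% in these data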
# Hits are given with their value; - = inactive; . = no result given. This is a sample that favours compounds with a hit; in the whole collection about 3.1% have one here.
SMILES,ADAM10 inh,aDG glyco act,V-ATPase pH,Hep lipid drop,ADAM17 inh,MPTP inh,ADAM10 counter,ADAM17 confirm
C=CCN1C(=O)[C@@H](CC(=O)NCCc2ccccc2OC)[C@]2(C(=O)OCC)CCCCC/C=C/12,-,.,.,.,-,.,.,.
CN(CC(O)CON=C1c2ccccc2-c2ccccc21)S(=O)(=O)c1ccc(Br)cc1 (stereo unspecified),-,-,-,-,8.8,-,23,14
COc1ccc(C(O)c2nc(-c3cccc(F)c3)cs2)cc1 (stereo unspecified),-,-,.,.,9.9,-,-,-
Cc1ccc(CNC(=O)C(=O)NCC2OCCN2S(=O)(=O)c2ccc(C)cc2)cc1 (stereo unspecified),-,-,-,-,10.8,-,-,-
O=C1c2ccccc2OC2(C=Cc3ccccc3O2)N1Cc1ccccc1 (stereo unspecified),-,-,-,-,-,-,.,.
CCc1cccc2c(C(C)c3ccccc3O)c[nH]c12 (stereo unspecified),-,.,.,.,-,.,.,.
COC(=O)N[C@H](C(=O)N[C@@H](Cc1ccccc1)[C@@H](O)CN(Cc1ccc(-c2ccccn2)cc1)NC(=O)[C@@H](NC(=O)OC)C(C)(C)C)C(C)(C)C,-,.,.,.,-,.,.,.
Cc1ccc(O)c(-c2cc(C(=O)Nc3ccc(S(=O)(=O)N4CC(C)OC(C)C4)cc3)[nH]n2)c1 (stereo unspecified),-,-,-,-,9.2,-,-,9.4
CCCNC(=O)c1cc2c(c(-c3cccc(-c4ccc(F)cc4)c3)n1)[C@H](CCO)N(S(=O)C(C)(C)C)C2 (stereo partly specified),-,-,.,.,10,-,-,10
COC(=O)[C@@]12CCCCC3=C1N(CCC3)C(=O)[C@H]2CC(=O)N1CCC(c2ccccc2)CC1,-,.,.,.,-,.,.,.
COCC#Cc1ccc(CC[C@H]2O[C@H]3CC[C@@H](CO)O[C@H]3C[C@H]2n2cc(C(C)(C)O)nn2)cc1,-,.,.,.,-,.,.,.
Cc1onc(-c2ccccc2Cl)c1C(=O)Nc1cccc2cccnc12,-,-,-,.,12,-,20,18
Cc1ccc(S(=O)(=O)N(C)c2ccc(OCC(=O)OCc3cccc(Br)c3)cc2)cc1,-,-,-,.,9.1,-,25,16
CCOc1ccccc1NC(=O)CSc1ccc([N+](=O)[O-])cc1,-,-,-,-,-,-,.,.
COc1cccc(C(=O)N/N=C/c2ccc(OC3CSC3)cc2)c1,-,-,-,-,9.2,-,-,-
O=S1(=O)CCOC[C@H](Cc2ccccc2)N1Cc1ccccc1,-,-,-,.,-,-,.,.
CCCSc1nnc(-c2ccco2)n1C,-,.,.,.,-,.,.,.
Cc1c(Cl)cccc1NC(=S)/C(=C(\[O-])c1ccc(Cl)s1)[n+]1ccccc1,-,-,-,-,9.6,-,-,-
CCCCCCCCn1cnc2c(N)c(C)c(C)cc21,-,-,-,.,8.8,-,-,9.0
Cc1ccc(CN2C(=O)[C@H]3Cc4c([nH]c5ccccc45)C(C)(C)N3C2=O)cc1,-,-,-,.,12,-,-,12
CCC/C(O)=C1\C(=O)CCCC1=NC(C)C(=O)O (stereo unspecified),-,-,-,.,10,-,-,-
N#CCC[C@H]1CC[C@]2(CCCN(c3ccccc3)C2)O1,-,.,.,.,-,.,.,.
COC(=O)[C@]12C[C@H](CC(=O)N3CCCCC3)C(=O)N(Cc3ccco3)C1=C[C@H](C(C)(C)C)O[C@@H]2C,-,.,.,.,-,.,.,.
CCN(Cc1ccccc1)C(=O)CCCN1C(=O)COc2ccc(C)cc21,-,.,.,.,-,.,.,.
CCN(CC)c1ccc(NC(=O)CSc2nc3ccccc3c(=O)n2-c2cc(S(=O)(=O)N(C)C)ccc2C)cc1,-,-,-,-,10,-,21,15
SMILES,ADAM10 inh,aDG glyco act,V-ATPase pH,Hep lipid drop,ADAM17 inh,MPTP inh,ADAM10 counter,ADAM17 confirm
CCC1Sc2ccc(S(=O)(=O)Nc3cc(OC)cc(OC)c3)cc2NC1=O (stereo unspecified),-,-,-,-,-,-,.,.
COc1ccc(OC)c(-c2csc(NC(=O)Cc3cc(OC)c(OC)c(OC)c3)n2)c1,-,-,-,-,-,-,.,.
Cc1ccc(NC(=O)c2ccccc2OCC(=O)Nc2ccccc2F)cc1S(=O)(=O)N(C)C,-,-,-,.,11,-,42,25
CCOC(=O)c1ccc(-n2c(O)c(/C=N/NC(=O)C3COc4ccccc4O3)c3ccccc3c2=O)cc1 (stereo unspecified),-,-,-,-,10,-,-,-
CN(Cc1ccccc1)C(=O)c1cccc(NC(=O)Cc2ccc(NC(=O)C3CCCN(C(=O)c4ccccc4)C3)cc2)c1 (stereo unspecified),-,-,-,.,11,-,-,-
CC1=C(C(=O)OCc2ccccc2)C(/C=C/c2ccccc2)NC(=S)N1 (stereo unspecified),-,-,-,-,12,-,30,15
CC(C)=CCc1c(O)ccc(C(=O)Cc2ccccc2)c1O,-,-,-,-,10,-,24,13
COc1cccc([C@@H]2NC(=O)C/C=C/[C@H](C)[C@H](c3cccc(OC)c3)NC(=O)C/C=C/[C@@H]2C)c1,-,.,.,.,-,.,.,.
Cc1n[nH]c(C)c1S(=O)(=O)NCCc1c[nH]c2ccccc12,-,.,.,.,-,.,.,.
CC(=O)CSc1nnc(-c2cnccn2)n1-c1ccccc1,-,-,-,-,-,-,.,.
COc1ccc(C(CCOC(=O)Oc2ccccc2)c2cc(OC)c(OC)c(OC)c2)cc1 (stereo unspecified),-,.,.,.,-,.,.,.
COc1cccc(C(=O)n2ccc3ccc(-c4ccc5ccn(Cc6ccc(C#N)cc6)c5c4)cc32)c1,-,.,.,.,-,.,.,.
Cc1ccc(CNC(=O)CO/N=C/c2ccc(C(C)(C)C)cc2)cc1,-,-,-,-,-,-,.,.
COC(=O)c1c(C)n(-c2ccc(OC)cc2)c2ccc(O)cc12,-,-,-,-,12,-,-,11
Cc1ccccc1S(=O)(=O)N1[C@@H](c2ccc(Br)cc2)C(C(=O)O)=CC[C@H]1c1ccc(Cl)cc1,-,-,-,.,9.3,-,-,8.7
O=C(COc1ccccc1F)NNC(=O)c1cccc(-n2cccc2)c1,-,-,-,-,15,-,-,-
Cc1ncoc1C(=O)N1CCCC(CCC(=O)NCc2ccccc2F)C1 (stereo unspecified),-,-,-,-,-,-,.,.
COc1cc2c(cc1NC(=O)CSc1nnc(-c3ccccn3)n1-c1ccccc1)oc1ccccc12,-,.,.,.,-,.,.,.
